Experiment [1] addresses T1, 14-3-3σ (Homo sapiens, UniProt P31947).
T1 sequence (P31947 1-231): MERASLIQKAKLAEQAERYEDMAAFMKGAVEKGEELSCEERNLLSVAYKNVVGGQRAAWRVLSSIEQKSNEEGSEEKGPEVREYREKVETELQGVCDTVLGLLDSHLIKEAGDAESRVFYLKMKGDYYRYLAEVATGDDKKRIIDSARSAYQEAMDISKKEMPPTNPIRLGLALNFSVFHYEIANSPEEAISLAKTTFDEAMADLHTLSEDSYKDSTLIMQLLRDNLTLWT
The experiment is described as follows: Isothermal titration calorimetry. It is filed as binding. The conditions noted are these: 30 °C, pH 7.6. The method, boiled down: (§1)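 ITC was run at 30 °C in 20 mM Tris-HCl pH 7.6 with 150 mM NaCl, 0.1 mM EDTA and 2 mM β-mercaptoethanol. 2 μl aliquots of 14-3-3 were injected into a 0.2 ml cell holding the test phosphopeptide: 44 μM peptide titrated with 0.5 mM full-length human 14-3-3γ, or 100 μM peptide titrated with 1 mM 14-3-3σ. Heat of dilution was subtracted before curve fitting. There were at least three repeats with varied concentrations.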
On the technique in general: ITC needs no label: the signal is the heat of the interaction.

Experiment [2] addresses T2, 14-3-3γ (Homo sapiens, UniProt P61981).
T2 sequence (P61981 1-247): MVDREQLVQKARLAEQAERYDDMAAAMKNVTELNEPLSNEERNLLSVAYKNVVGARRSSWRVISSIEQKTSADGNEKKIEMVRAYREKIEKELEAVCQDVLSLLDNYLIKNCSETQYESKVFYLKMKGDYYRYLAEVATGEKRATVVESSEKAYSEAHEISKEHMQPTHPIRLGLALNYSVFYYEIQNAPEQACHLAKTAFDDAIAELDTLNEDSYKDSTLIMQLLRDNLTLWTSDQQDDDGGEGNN
In words: Isothermal titration calorimetry. The class given is binding. The conditions noted are these: 30 °C, pH 7.6. The method, boiled down:
as §1

Experiment [3] has as its target T1, 14-3-3σ. The experiment is described as follows: Fluorescence competition titration. The class given is binding. The conditions noted are these: equimolar concentration and 7-fold excess of phosphopeptide; 30°C.
The target in experiment [4] is T1, 14-3-3σ. The experiment is described as follows: AEDANS fluorescence titration of pHSPB6AEDANS by 14-3-3σ. It is filed as binding. As to conditions: excitation at 336 nm, 4.2 µM pHSPB6AEDANS, 30°C. Summed up: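 Full-length HSPB6 was phosphorylated at Ser16 by PKA in vitro and moved into 20 mM HEPES pH 7.5 with 100 mM NaCl. It was reduced with 20 mM DTT for 20 min at room temperature, desalted, then labelled with a 6-fold molar excess of 1,5-I-AEDANS (1 h room temperature, then overnight at 4 °C), reaching 90% labelling. Human 14-3-3σ(1-231) was added stepwise with 5 min equilibration at 30 °C. Excitation was 336 nm and emission was read at 488 nm. Curves were buffer-corrected and fitted to a quadratic equation.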

The subject of experiment [5] is 14-3-3. The conditions noted are these: in vitro; ref Sudnitsyna et al., 2012; cited from earlier work.
For experiment [6], the system named is 14-3-3ζ. As to conditions: ref Sluchanko et al., 2011; cited from earlier work.
The test system of experiment [7] is 14-3-3 dimer. The experiment is described as follows: Affinity of pHSPB6 dimer to the 14-3-3 dimer. It is filed as binding, human. The conditions noted are these: Discussion.

Where a SMILES comes first, the peptide text is derived from it. [ ]: non-standard residue; d: D form. pS = N[C@@H](COP(=O)(O)O)C(=O)O

`CC(C)C[C@H](NC(=O)CNC(=O)[C@@H]1CCCN1C(=O)[C@H](CC(C)C)NC(=O)[C@@H]1CCCN1C(=O)[C@H](C)NC(=O)[C@H](COP(=O)(O)O)NC(=O)[C@H](C)NC(=O)[C@H](CCCNC(=N)N)NC(=O)[C@H](CCCNC(=N)N)NC(=O)[C@H](CC(C)C)NC(=O)[C@@H](N)Cc1c[nH]c2ccccc12)C(=O)N[C@@H](CCCCN)C(=O)O` [phosphopeptide 11-23] (H-WLRRA[pS]APLPGLK-OH): the “stoichiometry of binding (ITC)” value in experiment [1] and in experiment [2] was “one peptide per 14-3-3 subunit” in each case. Take “pHSPB6^AEDANS: phosphorylated full-length HSPB6 stoichiometrically labeled at its unique Cys46 residue with 1,5-I-AEDANS”: the “14-3-3σ/pHSPB6AEDANS interaction in the presence of phosphopeptide” value in experiment [3] is “resulted in a saturable curve (Fig.2b), suggestive of a retained 14-3-3σ/pHSPB6^AEDANS interaction”. Also, the “fluorescence peak shift upon titration with 14-3-3σ” value in experiment [4] is “shifted from 486 to 479 nm”. For the molecule “phosphocofilin: phosphocofilin, 14-3-3 complex partner”, the “direct 14-3-3/phosphocofilin interaction” value in experiment [5] is recorded as “could not be confirmed in vitro”.

For “pHSPB6: phosphorylated small heat shock protein HSPB6 (HSP20)”, the “affinity to 14-3-3ζ” value in experiment [6] was “micromolar affinity”. Also, in experiment [7], the “apparent affinity to the 14-3-3 dimer” value is listed as “submicromolar apparent affinity”.

These data come from paper PMC5321513 (Structure (London, England : 1993), 2017).
